# According to ChEMBL document CHEMBL1142981, “Identification and synthesis of a novel selective partial PPARdelta agonist with full efficacy on lipid metabolism in vitro and in vivo” (J Med Chem, 2007):
# How the values were obtained:
# [1] = Clearance in Sprague-Dawley rat at 1.09 mg/kg, iv; assay type: ADME, organism-based; design: dose 1.09 mg/kg, route intravenous; details: in vivo
# Outline: (§1)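 Male SD rats dosed once i.v. or p.o. (n = 8 per route), vehicle 5% ethanol, 10% HPCD, phosphate buffer pH 7.5-8.0. One animal sacrificed at each of 5, 15, 30, 60, 90, 120, 240 and 360 min; EDTA plasma analysed by high turbulence LC-MS/MS. Each data point represents one animal.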
# [2] = target: T1, Peroxisome proliferator-activated receptor delta (Mus musculus) (UniProt P35396); test: Agonist activity at mouse PPAR delta expressed in HEK293 cells by PPAR-GAL4 transactivation assay; assay type: functional, cell-based
# T1 sequence (whole entry): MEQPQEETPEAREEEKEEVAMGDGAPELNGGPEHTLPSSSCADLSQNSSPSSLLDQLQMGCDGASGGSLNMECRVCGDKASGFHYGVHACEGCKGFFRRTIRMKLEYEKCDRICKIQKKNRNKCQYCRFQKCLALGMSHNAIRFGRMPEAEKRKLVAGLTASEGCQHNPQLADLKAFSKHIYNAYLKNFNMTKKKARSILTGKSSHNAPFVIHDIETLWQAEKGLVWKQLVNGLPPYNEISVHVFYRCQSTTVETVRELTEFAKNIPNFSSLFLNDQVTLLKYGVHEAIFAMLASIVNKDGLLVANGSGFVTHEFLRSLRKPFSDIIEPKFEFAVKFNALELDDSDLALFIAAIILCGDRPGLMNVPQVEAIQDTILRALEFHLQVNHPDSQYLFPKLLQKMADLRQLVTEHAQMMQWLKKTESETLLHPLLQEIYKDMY
# Mus musculus [3] = test: Decrease in HbA1c level in human ApoB100/CETP transgenic mouse at 6 mg/kg, po after 6 weeks relative to control; assay type: functional; design: scale not given: the % may be the effect or the level left
# [4] = Oral bioavailability in Sprague-Dawley rat at 2.13 mg/kg; assay type: ADME, organism-based; details: in vivo
# Outline: (§2)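 Male SD rats received a single p.o. or i.v. dose (n = 8 per route) in 5% ethanol, 10% HPCD and phosphate buffer, pH 7.5-8.0. At 5, 15, 30, 60, 90, 120, 240 and 360 min one rat was sacrificed per time point. EDTA plasma was assayed by high turbulence LC-MS/MS. Cmax and bioavailability were taken from oral dosing; volume of distribution is at steady state.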
# Mus musculus [5] = test: Decrease in glucose level in human ApoB100/CETP transgenic mouse at 6 mg/kg, po after 6 weeks relative to control; assay type: functional; design: scale not given: the % may be the effect or the level left
# [6] = Half life in Sprague-Dawley rat at 2.13 mg/kg, po; assay type: ADME, organism-based; design: dose 2.13 mg/kg, route oral; details: in vivo; outline: as §1
# [7] = Volume of distribution in Sprague-Dawley rat at 1.09 mg/kg, iv; assay type: ADME, organism-based; design: dose 1.09 mg/kg, route intravenous; details: in vivo, read-out: Vss; outline: as §2
# Mus musculus [8] = test: Decrease in insulin level in human ApoB100/CETP transgenic mouse at 6 mg/kg, po after 6 weeks by ELISA relative to control; assay type: functional; design: scale not given: the % may be the effect or the level left
# Mus musculus [9] = test: Increase in HDL level in human ApoB100/CETP transgenic mouse at 6 mg/kg, po after 6 weeks relative to control; assay type: functional
# Mus musculus [10] = test: Decrease in total ketone bodies level in human ApoB100/CETP transgenic mouse at 6 mg/kg, po after 6 weeks relative to control; assay type: functional; design: scale not given: the % may be the effect or the level left
# [11] = Plasma Cmax in Sprague-Dawley rat at 2.13 mg/kg, po; assay type: ADME, organism-based; design: dose 2.13 mg/kg, route oral; outline: as §2
# Mus musculus [12] = test: Decrease in total cholesterol level in human ApoB100/CETP transgenic mouse at 6 mg/kg, po after 6 weeks relative to control; assay type: functional; design: scale not given: the % may be the effect or the level left
# Mus musculus [13] = test: Decrease in LDL level in human ApoB100/CETP transgenic mouse at 6 mg/kg, po after 6 weeks relative to control; assay type: functional; design: scale not given: the % may be the effect or the level left
# L6 [14] = test: Effect on fatty acid oxidation in rat L6 cells; assay type: functional, cell-based
# Outline: (§3)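 Rat L6 myoblasts differentiated 5 days in 2% serum, then treated 42 h with compound (refreshed at 24 h), followed by 6 h with 0.4 mM palmitate containing [9,10-3H]-palmitic acid on 2% fatty-acid-free BSA. Stopped with 10% TCA; released 3H-H2O collected by overnight equilibration at 50 °C and counted.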
# Mus musculus [15] = test: Decrease in triglycerides level in human ApoB100/CETP transgenic mouse at 6 mg/kg, po after 6 weeks relative to control; assay type: functional; design: scale not given: the % may be the effect or the level left
# L6 [16] = test: Effect on increase in fatty acid oxidation in rat L6 cells relative to basal; assay type: functional; outline: as §3
# [17] = target: T2, Peroxisome proliferator-activated receptor alpha (Homo sapiens) (UniProt Q07869); test: Activity at human liver PPAR alpha expressed in HEK293 cells by GAL4 transactivation assay relative to NNC61-4655; assay type: cell-based
# T2 sequence (whole entry): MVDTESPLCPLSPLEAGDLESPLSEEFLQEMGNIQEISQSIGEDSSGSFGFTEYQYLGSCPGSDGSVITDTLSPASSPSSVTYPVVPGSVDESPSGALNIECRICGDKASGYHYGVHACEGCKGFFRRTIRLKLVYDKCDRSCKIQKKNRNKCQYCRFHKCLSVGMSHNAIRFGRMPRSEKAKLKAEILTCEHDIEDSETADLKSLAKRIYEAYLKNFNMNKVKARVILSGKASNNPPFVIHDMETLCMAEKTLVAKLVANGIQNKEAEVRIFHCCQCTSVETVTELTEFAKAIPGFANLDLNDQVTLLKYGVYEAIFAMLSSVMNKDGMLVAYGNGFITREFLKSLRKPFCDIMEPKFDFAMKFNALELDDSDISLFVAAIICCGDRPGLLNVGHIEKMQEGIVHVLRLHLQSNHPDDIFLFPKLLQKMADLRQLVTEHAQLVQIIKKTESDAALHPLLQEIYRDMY
# L6 [18] = test: Effect on increase in fatty acid oxidation in rat L6 cells relative to GW-501516; assay type: functional; design: concentration or dose not given beside the values; outline: as §3
# [19] = target: T3, Peroxisome proliferator-activated receptor delta (Homo sapiens, UniProt Q03181)
# T3 sequence (Q03181 whole entry): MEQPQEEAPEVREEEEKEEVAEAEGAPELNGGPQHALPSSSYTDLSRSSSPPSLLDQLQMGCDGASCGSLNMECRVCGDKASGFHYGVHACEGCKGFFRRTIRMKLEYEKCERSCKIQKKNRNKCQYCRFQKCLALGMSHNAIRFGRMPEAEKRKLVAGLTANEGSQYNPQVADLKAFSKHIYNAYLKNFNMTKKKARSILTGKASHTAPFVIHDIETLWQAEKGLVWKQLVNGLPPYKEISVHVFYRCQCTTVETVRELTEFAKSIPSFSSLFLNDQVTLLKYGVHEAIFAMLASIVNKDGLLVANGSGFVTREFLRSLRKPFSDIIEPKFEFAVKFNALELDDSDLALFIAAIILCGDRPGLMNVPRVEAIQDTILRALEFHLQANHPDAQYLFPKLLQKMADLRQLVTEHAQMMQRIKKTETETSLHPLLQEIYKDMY
# [20] = Volume of distribution in Sprague-Dawley rat at 0.20 mg/kg, iv; assay type: ADME, organism-based; design: dose 0.2 mg/kg, route intravenous; details: in vivo, 0.2 mg/kg, read-out: Vss; outline: as §2
# [21] = Plasma Cmax in Sprague-Dawley rat at 0.45 mg/kg, po; assay type: ADME, organism-based; design: dose 0.45 mg/kg, route oral
# Outline: (§4)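 Male SD rats, single oral dose in 5% ethanol/10% HPCD/phosphate buffer pH 7.5-8.0, n = 8. One animal was killed at each of 5, 15, 30, 60, 90, 120, 240 and 360 min. EDTA plasma was analysed by turbulent-flow LC-MS/MS. Cmax, half-life and oral bioavailability were taken from the plasma curves, with bioavailability using a parallel i.v. arm.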
# [22] = Half life in Sprague-Dawley rat at 0.45 mg/kg, po; assay type: ADME, organism-based; design: dose 0.45 mg/kg, route oral; details: in vivo; outline: as §4
# [23] = Clearance in Sprague-Dawley rat at 0.20 mg/kg, iv; assay type: ADME, organism-based; design: dose 0.2 mg/kg, route intravenous; details: in vivo, 0.2 mg/kg; outline: as §1
# [24] = Oral bioavailability in Sprague-Dawley rat at 0.45 mg/kg; assay type: ADME, organism-based; details: in vivo; outline: as §4
# [25] = target: T4, Peroxisome proliferator-activated receptor alpha (Homo sapiens, UniProt Q07869); test: Activity at human liver PPAR alpha expressed in HEK293 cells by PPAR-GAL4 transactivation assay; assay type: cell-based
# T4 sequence (Q07869 whole entry): T2 sequence (whole entry)
# [26] = Plasma Cmax in Sprague-Dawley rat at 2.29 mg/kg, po; assay type: ADME, organism-based; design: dose 2.29 mg/kg, route oral; outline: as §2
# [27] = Oral bioavailability in Sprague-Dawley rat at 2.29 mg/kg; assay type: ADME, organism-based; details: in vivo; outline: as §2
# [28] = Clearance in Sprague-Dawley rat at 1.08 mg/kg, iv; assay type: ADME, organism-based; design: dose 1.08 mg/kg, route intravenous; details: in vivo; outline: as §1
# [29] = Volume of distribution in Sprague-Dawley rat at 1.08 mg/kg, iv; assay type: ADME, organism-based; design: dose 1.08 mg/kg, route intravenous; details: in vivo, read-out: Vss; outline: as §2
# [30] = Half life in Sprague-Dawley rat at 2.29 mg/kg, po; assay type: ADME, organism-based; design: dose 2.29 mg/kg, route oral; details: in vivo; outline: as §1
# [31] = target: T5, Peroxisome proliferator-activated receptor gamma (Homo sapiens, UniProt P37231); assay type: cell-based, HEK293
# T5 sequence (P37231 whole entry): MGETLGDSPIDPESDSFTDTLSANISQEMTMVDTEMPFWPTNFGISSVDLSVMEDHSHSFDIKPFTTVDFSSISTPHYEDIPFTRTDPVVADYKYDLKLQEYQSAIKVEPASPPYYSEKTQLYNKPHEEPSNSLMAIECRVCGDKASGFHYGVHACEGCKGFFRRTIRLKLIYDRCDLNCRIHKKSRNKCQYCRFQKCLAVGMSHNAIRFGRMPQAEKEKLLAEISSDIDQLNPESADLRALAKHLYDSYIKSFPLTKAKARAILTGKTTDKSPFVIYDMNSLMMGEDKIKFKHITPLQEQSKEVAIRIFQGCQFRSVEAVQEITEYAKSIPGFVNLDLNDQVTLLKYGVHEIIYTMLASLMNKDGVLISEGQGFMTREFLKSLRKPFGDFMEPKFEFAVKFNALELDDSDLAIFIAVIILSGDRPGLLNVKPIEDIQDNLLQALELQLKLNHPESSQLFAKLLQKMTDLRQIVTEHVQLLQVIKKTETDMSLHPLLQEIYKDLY
SMILES,Efficacy [17],Vd [20],Cmax [21],half-life [22],clearance [23],EC50 (L6 [14]),Activity (L6 [18]),EC50 [19],EC50 [25],further results
CC(C)(Oc1ccc(C(=O)c2ccc(Cl)cc2)cc1)C(=O)O [FENOFIBRIC ACID],> 94%,,,,,3 µM,70%,> 10 µM,> 10 µM,
CCO[C@@H](Cc1ccc(OCC=C(c2ccc(Br)cc2)c2ccc(Br)cc2)cc1)C(=O)O,93%,,,,,,,0.54 µM,0.39 µM,Cmax [26]: 554 ng/mL; bioavailability [27]: 78%; clearance [28]: 21.4 mL/min/kg; Vd [29]: 2.3 L/kg; half-life [30]: 1.42 h; EC50 [31]: 0.59 µM

# Second part, led by results:
Efficacy [17],Vd [20],Cmax [21],half-life [22],clearance [23],SMILES,EC50 (L6 [14]),Activity (L6 [18]),EC50 [19],EC50 [25],further results
68%,,,,,Cc1cc(SCc2sc(-c3ccc(C(F)(F)F)cc3)nc2C)ccc1OCC(=O)O [GW501516],0.006 µM,,,,clearance [1]: 7 mL/min/kg; Activity [2]: 269%; Activity (Mus musculus [3]): 13%; bioavailability [4]: 136%; Activity (Mus musculus [5]): 4%; half-life [6]: 10.2 h; Vd [7]: 1 L/kg; Activity (Mus musculus [8]): 41%; Activity (Mus musculus [9]): 4%; Activity (Mus musculus [10]): 49%; Cmax [11]: 454 ng/mL; Activity (Mus musculus [12]): 15%; Activity (Mus musculus [13]): 19%; Activity (Mus musculus [15]): 14%; Activity (L6 [16]): 120%
< 10%,1.4 L/kg,241 ng/mL,3.02 h,7 mL/min/kg,O=C(O)Cc1ccc(OCC=C(c2ccc(Br)cc2)c2ccc(Br)cc2)c(Cl)c1,0.379 µM,85%,2.3 µM,,bioavailability [24]: 130%
< 10%,5.3 L/kg,51 ng/mL,15.9 h,27 mL/min/kg,O=C(O)CCc1cccc(OCC=C(c2ccc(Br)cc2)c2ccc(Br)cc2)c1,0.615 µM,59%,5.9 µM,,
